ChEMBL document CHEMBL2069262, “Stimulation of Glucose-Dependent Insulin Secretion by a Potent, Selective sst3 Antagonist” (ACS Med Chem Lett, 2012)
Active and inactive are the calls of the source. No cut-off for these calls is given here. Positions of bridges follow the written chain, without caps; N, C: chain ends. Non-standard residues stand in square brackets, D forms with d. Residues, ends and D or L forms follow the SMILES beside them. *: point of attachment. Threoninol(2S,3R) = C[C@@H](O)[C@H](CO)N*

Tests used:
[1] = biological target: T1, Somatostatin receptor type 3 (Homo sapiens, UniProt P32745); assay: Displacement of [125I]SS-14 from human SST3 receptor expressed in CHO cells after 60 mins by scintillation counting; format: cell-based
T1 sequence (P32745 whole entry): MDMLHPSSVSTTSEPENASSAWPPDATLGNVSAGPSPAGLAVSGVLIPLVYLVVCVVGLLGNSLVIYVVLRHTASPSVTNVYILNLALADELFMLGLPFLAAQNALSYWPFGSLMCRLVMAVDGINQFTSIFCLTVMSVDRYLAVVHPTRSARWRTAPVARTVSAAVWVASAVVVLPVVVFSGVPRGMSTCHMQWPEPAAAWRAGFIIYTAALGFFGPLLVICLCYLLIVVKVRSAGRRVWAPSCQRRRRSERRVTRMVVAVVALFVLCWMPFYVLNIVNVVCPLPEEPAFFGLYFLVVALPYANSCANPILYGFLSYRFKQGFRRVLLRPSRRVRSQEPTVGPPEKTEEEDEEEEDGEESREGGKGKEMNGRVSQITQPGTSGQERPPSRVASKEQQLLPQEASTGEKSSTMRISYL

[2] = biological target: T1, Somatostatin receptor type 3; format: functional, cell-based, CHO
[3] = biological target: Voltage-gated inwardly rectifying potassium channel KCNH2 (Homo sapiens, UniProt Q12809); assay: Displacement of [35S]MK499 from human Erg expressed in HEK293 cells after 60 mins by scintillation counting; format: cell-based
Sequence of Voltage-gated inwardly rectifying potassium channel KCNH2 (Q12809 whole entry): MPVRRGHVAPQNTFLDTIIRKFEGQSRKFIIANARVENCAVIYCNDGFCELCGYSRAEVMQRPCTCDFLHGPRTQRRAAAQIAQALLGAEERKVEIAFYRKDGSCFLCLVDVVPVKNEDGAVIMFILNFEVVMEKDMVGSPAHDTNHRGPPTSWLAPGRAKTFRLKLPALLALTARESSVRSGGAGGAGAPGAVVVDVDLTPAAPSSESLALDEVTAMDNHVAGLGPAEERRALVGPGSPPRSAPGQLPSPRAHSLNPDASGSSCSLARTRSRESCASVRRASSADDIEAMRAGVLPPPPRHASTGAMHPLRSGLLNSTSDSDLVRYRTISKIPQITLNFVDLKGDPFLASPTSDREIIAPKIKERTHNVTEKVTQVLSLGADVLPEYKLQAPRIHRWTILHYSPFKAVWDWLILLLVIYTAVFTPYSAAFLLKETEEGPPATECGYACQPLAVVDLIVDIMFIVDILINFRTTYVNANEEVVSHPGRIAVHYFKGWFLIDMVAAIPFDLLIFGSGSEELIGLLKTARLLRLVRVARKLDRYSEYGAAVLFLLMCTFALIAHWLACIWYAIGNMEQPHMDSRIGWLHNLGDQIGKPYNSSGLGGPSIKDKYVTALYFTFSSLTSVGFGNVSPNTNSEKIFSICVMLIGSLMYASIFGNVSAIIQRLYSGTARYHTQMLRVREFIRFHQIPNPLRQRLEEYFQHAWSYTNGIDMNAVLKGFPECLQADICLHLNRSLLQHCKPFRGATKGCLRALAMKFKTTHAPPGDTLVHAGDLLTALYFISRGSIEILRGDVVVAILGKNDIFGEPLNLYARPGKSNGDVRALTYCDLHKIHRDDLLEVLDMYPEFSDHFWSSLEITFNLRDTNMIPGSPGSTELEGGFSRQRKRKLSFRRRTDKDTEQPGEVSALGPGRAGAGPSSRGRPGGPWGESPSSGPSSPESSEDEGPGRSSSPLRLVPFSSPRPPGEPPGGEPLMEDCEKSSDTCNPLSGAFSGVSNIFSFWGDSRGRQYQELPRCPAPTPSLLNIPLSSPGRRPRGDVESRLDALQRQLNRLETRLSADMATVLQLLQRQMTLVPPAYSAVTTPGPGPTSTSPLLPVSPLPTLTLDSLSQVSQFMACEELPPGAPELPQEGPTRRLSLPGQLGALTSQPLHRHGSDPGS

[4] = biological target: Voltage-gated L-type calcium channel (Homo sapiens, UniProt Q13936+Q13698+Q01668+O60840); assay: Binding affinity to L-type calcium channel
[5] = Clearance in C57BL/6N mouse at 1 mg/kg, iv and 2 mg/kg, po; format: ADME, organism-based; conditions: in vivo
[6] = system: Mus musculus; assay: Dose normalized AUC in C57BL/6N mouse at 2 mg/kg, po; format: ADME, organism-based; parameters: dose 2 mg/kg, route oral; conditions: in vivo
[7] = Cmax in C57BL/6N mouse at 2 mg/kg, po; format: ADME, organism-based; parameters: dose 2 mg/kg, route oral; conditions: in vivo
[8] = Volume of distribution at steady state in C57BL/6N mouse at 1 mg/kg, iv and 2 mg/kg, po; format: ADME, organism-based; conditions: in vivo, read-out: Vdss
[9] = Half life in C57BL/6N mouse at 1 mg/kg, iv and 2 mg/kg, po; format: ADME, organism-based; conditions: in vivo
[10] = Oral bioavailability in C57BL/6N mouse at 2 mg/kg; format: ADME, organism-based; conditions: in vivo
[11] = Activation of glucose-stimulated insulin secretion in C57BL/6J mouse pancreatic islets at 10 nM after 1 hr by ELISA in presence of 16 mM glucose relative to DMSO; format: functional; conditions: Pancreatic islet
How it was run: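 Pancreatic islets were isolated from normal C57BL/6J mice. Insulin secretion was measured at 2 and 16 mM glucose. Treatments were test agent at 10 μM, octreotide at 50 nM, the two combined, DMSO as negative control and GLP-1 at 10 nM as positive control. n = 4.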

[12] = Inhibition of glucose-stimulated insulin secretion in C57BL/6J mouse pancreatic islets at 50 nM after 1 hr by ELISA; format: functional, Pancreatic islet; parameters: scale not given: the % may be the effect or the level left
How it was run: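 Islets isolated from normal C57BL/6J mice were incubated at basal (2 mM) and stimulatory (16 mM) glucose, and insulin secretion was measured. DMSO served as the negative control and GLP-1 at 10 nM as the positive control. n = 4.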

Row | IC50 [1] | IC50 [2] | Compound | IC50 [3] | further results
1 | 63 nM | 220 nM | c1ccc(-c2c[nH]c([C@H]3Cc4c([nH]c5ccccc45)C(C4CCNCC4)N3)n2)cc1 (stereo not given in full) | – | –
2 | 16 nM | 46 nM | CC(=O)N1CCC(C2N[C@@H](c3nc(-c4ccccc4)c[nH]3)Cc3c2[nH]c2ccccc32)CC1 (stereo not given in full) | 9800 nM | –
3 | 1.7 nM | 10 nM | c1ccc(-c2c[nH]c([C@H]3Cc4c([nH]c5ccccc45)C(C4CCSCC4)N3)n2)cc1 (stereo not given in full) | 120 nM | –
4 | 21 nM | 24 nM | [O-][S+]1CCC(C2N[C@@H](c3nc(-c4ccccc4)c[nH]3)Cc3c2[nH]c2ccccc32)CC1 (single isomer, unassigned; isomer 2) | 100 nM | –

The next lines start with the compound.

Row | Compound | IC50 [1] | IC50 [2] | IC50 [3] | further results
5 | CCCCC1(CCCC)N[C@@H](c2nc(-c3ccccc3)c[nH]2)Cc2c1[nH]c1ccccc21 | – | – | 150 nM | IC50 [4]: 128 nM; clearance [5]: 126 mL/min/kg
6 | c1ccc(-c2c[nH]c([C@H]3Cc4c([nH]c5ccccc45)C(C4CCCCC4)N3)n2)cc1 (stereo not given in full) | – | – | – | AUC/dose [6]: 0.07 µM·h/mg; Cmax [7]: 60 nM; Vd [8]: 8.1 L/kg; half-life [9]: 8.4 min; IC50 [4]: 308 nM; bioavailability [10]: 15%; clearance [5]: 95 mL/min/kg
7 | CC[C@H](C)[C@H](NC(=O)[C@H](Cc1ccccc1)NC(=O)[C@H](CCC(=O)O)NC(=O)[C@H](CCCCN)NC(=O)[C@H](C)NC(=O)[C@H](C)NC(=O)[C@H](CCC(N)=O)NC(=O)CNC(=O)[C@H](CCC(=O)O)NC(=O)[C@H](CC(C)C)NC(=O)[C@H](Cc1ccc(O)cc1)NC(=O)[C@H](CO)NC(=O)[C@H](CO)NC(=O)[C@@H](NC(=O)[C@H](CC(=O)O)NC(=O)[C@H](CO)NC(=O)[C@@H](NC(=O)[C@H](Cc1ccccc1)NC(=O)[C@@H](NC(=O)CNC(=O)[C@H](CCC(=O)O)NC(=O)[C@H](C)N[C@@H](Cc1cnc[nH]1)C(=O)O)[C@@H](C)O)[C@H](C)O)C(C)C)C(=O)N[C@@H](C)C(=O)N[C@@H](Cc1c[nH]c2ccccc12)C(=O)N[C@@H](CC(C)C)C(=O)N[C@H](C(=O)N[C@@H](CCCCN)C(=O)NCC(=O)N[C@@H](CCCNC(=N)N)C(N)=O)C(C)C | – | – | – | Activity [11]: Active
8 | CC(C)(C)OC(=O)N1CCC(C2N[C@@H](c3nc(-c4ccccc4)c[nH]3)Cc3c2[nH]c2ccccc32)CC1 (stereo not given in full) | 7 nM | 1000 nM | – | –
9 | C[C@@H](O)[C@H](CO)NC(=O)[C@@H]1CSSC[C@H](NC(=O)[C@H](N)Cc2ccccc2)C(=O)N[C@@H](Cc2ccccc2)C(=O)N[C@H](Cc2c[nH]c3ccccc23)C(=O)N[C@@H](CCCCN)C(=O)N[C@@H]([C@@H](C)O)C(=O)N1 (H-[dF]CF[dW]KTC-{Threoninol(2S,3R)}; disulfide 2-7) | – | – | – | Activity [12]: 39%
